DDE Tn7 FP inh = inhibitors of Tn7 peptide binding to human fibrin DD(E); P02675; FP displacement of FITC-Tn7 peptide from fibrin DD(E); 0% = median of compound wells per plate; inhibition, % at 8.3 µM; actives 0.13% (n = 370,000); AID 720508;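 active means inhibition above the mean of compounds falling within the control limits plus 3 SD of them, cut at about 14% in these data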;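 further: 0% = plate median of compound wells and 100% = 10 µM Aha-Tn7 peptide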
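Assay system: human fibrin DD(E) protein / Input: 2 µM fibrin DD(E) / Benchmarks: high control of 10 µM Aha-Tn7 peptide / Measured by: fluorescence polarization of the labelled Tn7 tracer / Medium: Tris buffer with calcium and detergent, pH 7.8 / Timing: 10 min compound pre-incubation, 3 h probe incubation at room temperature / Repeats: one replicate per compound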
DDE Tn6 FP inh = inhibitors of Tn6 peptide binding to human fibrin DD(E); actives 0.21% (n = 370,000); P02675; Fibrin DD(E) TRITC-Tn6 fluorescence polarization displacement; inhibition, % at 8.3 µM; AID 720509;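 active means inhibition above a per-campaign cutoff: mean of compounds within control limits plus 3 SD, cut at about 15% in these data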;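 further: 0% = median of all compound wells on the plate and 100% = blocking peptide control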
CAL PDZ FP-1 = CAL PDZ (human) peptide binding inhibition; Q9HD26; purified CAL PDZ, TMR-peptide fluorescence polarization, 1 h; inhibition, % at 24.9 µM; actives 0.92% (n = 300,000);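 active means mean inhibition of at least 30% with at least half of replicates also reaching 30%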;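 further: 0% = DMSO neutral control and 100% = excess unlabeled competitor peptide PRC23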
Arr AP2 block = human beta-arrestin and AP2 interaction inhibition. FITC-arrestin peptide / GST-AP2 beads, flow cytometry; AP2 beta2 appendage carries R879A mutation. AID 504490. inhibition, % at 10 µM. actives 0.31% (n = 340,000);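 active means inhibition above a set limit, near 3 SD of compounds lacking own fluorescence, cut at about 54% in these data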;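 further: plate controls were DMSO wells for no effect and 5 µM unlabelled arrestin peptide for full effect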
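Material – GST-tagged AP2 beta2-adaptin appendage (R879A) on 4 µm glutathione beads · Probe or stimulus – fluorescein-tagged arrestin peptide at 50 nM final · Timing – 12 min plus 1 h, RT · Detection – bead flow cytometry, FITC channel · Read-out basis – inhibition as reduced fluorescein signal on beads, percent · Medium – PBS plus Tween 20 (0.05%) and BSA (0.1%)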
CAL PDZ FP-2 = inhibitors of human CAL PDZ peptide binding | Q9HD26 | purified CAL PDZ, TMR-peptide fluorescence polarization, 1 h | inhibition, % at 20 µM | actives 0.02% (n = 330,000) | AID 504414;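 active means highest replicate inhibition of at least 40%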;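 further: plate controls were DMSO neutral control wells for no effect and unlabeled competitor peptide control wells for full effect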
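System: purified tagged CAL PDZ domain construct (CerCALP). Schedule: 1 h incubation at room temperature before polarization reading. Medium: 25 mM sodium phosphate pH 7.4, 150 mM NaCl, TCEP, IgG, Thesit. Read-out: percent inhibition from loss of millipolarization. Measured by: FP readout, S and P plane fluorescence. Probe or stimulus: fluorescent TMR peptide probe.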
Arr AP2 CP1 = human beta-arrestin and AP2 interaction inhibition, cherry pick; AID 504908; GST-AP2 beads, FITC arrestin peptide binding, flow cytometry; GST-fused beta2-adaptin appendage, R879A mutant; actives 2% (n = 1,300); inhibition, % at 10 µM; shares compounds with Arr AP2 block;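 active means inhibition above a set limit, roughly 3 SD of non-fluorescent compound noise, cut at about 38% in these data; inactive means inhibition at or below that limit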;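 further: loss of bead fluorescence from 50 nM FITC arrestin peptide bound to appendage; 0% = negative control wells and 100% = excess unlabelled arrestin peptide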
Target sequence (P63010 whole entry, looked up, the tested form may be a part, one chain of several): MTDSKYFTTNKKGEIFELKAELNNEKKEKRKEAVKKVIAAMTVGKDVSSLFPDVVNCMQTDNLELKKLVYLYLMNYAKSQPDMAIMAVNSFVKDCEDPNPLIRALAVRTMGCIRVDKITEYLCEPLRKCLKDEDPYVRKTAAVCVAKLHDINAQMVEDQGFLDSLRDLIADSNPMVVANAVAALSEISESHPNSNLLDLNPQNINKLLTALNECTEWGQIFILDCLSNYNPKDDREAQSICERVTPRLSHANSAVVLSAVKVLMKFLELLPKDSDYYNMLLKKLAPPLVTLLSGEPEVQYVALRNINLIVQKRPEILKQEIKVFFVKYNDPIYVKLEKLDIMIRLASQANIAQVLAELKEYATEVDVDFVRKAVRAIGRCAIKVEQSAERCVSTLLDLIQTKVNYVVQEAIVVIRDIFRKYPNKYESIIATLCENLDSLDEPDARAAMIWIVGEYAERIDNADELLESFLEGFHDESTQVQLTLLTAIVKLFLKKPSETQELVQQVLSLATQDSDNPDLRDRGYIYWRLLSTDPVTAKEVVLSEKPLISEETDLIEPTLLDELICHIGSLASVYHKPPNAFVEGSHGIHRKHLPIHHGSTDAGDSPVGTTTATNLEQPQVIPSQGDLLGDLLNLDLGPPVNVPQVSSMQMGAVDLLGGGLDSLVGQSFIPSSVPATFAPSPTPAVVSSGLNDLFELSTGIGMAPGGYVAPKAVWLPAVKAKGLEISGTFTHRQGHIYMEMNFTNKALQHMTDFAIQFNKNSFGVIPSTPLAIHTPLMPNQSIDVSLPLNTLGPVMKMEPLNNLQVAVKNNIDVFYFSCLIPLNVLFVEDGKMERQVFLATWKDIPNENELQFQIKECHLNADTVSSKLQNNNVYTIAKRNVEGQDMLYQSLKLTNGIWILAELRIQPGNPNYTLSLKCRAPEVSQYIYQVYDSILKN
GST GSH counter = counter-screen for beta-arrestin AP2 inhibitors: GST-GSH bead binding; shares compounds with Arr AP2 block; GST-fluorescein binding to GSH beads, fluorescence; inhibition, % at 10 µM; actives 2% (n = 1,300); AID 588338;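 active means inhibition above 50%, about 3 SD of the inhibition seen with non-fluorescent compounds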;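 further: fluorescein maleimide labelled GST captured on 4 micron glutathione beads; higher means more loss of bead fluorescence from quenching or blocked binding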
Tn7 DDE conf = confirmation of inhibitors of Tn7 binding to human fibrin DD(E); shares compounds with DDE Tn7 FP inh; FP displacement of TRITC-Tn7 peptide from DD(E); 0% set at plate's compound-well median; AID 720628; inhibition, % at 8.3 µM; actives 5% (n = 460);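 active means inhibition above the campaign cutoff, the mean of compounds within control limits plus 3 SD, cut at about 14% in these data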;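 further: 100% = median FP of high control wells holding Aha-Tn7 inhibitor peptide; displacers lower polarization since freed probe rises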
DDE Tn7 FP ctr = counter-screen hit for Tn7 peptide-fibrin DD(E) binding disruption | shares compounds with DDE Tn7 FP inh | AID 720633 | TRITC-Tn7 probe displacement, fluorescence polarization | inhibition, % at 8.3 µM | actives 3% (n = 460);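 active means inhibition above the cutoff, the mean of compounds lying between the control bounds plus 3 SD of those compounds, cut at about 17% in these data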;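 further: 0% = median of compound sample wells and 100% = excess unlabeled Aha-Tn7 peptide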
Tn6 DDE ctr = DD(E)-Tn6 binding inhibition, counter-screen | Fibrin DD(E), TRITC-Tn6 fluorescence polarization displacement; 0% = median of compound wells, not DMSO | shares compounds with DDE Tn6 FP inh | actives 2% (n = 680) | inhibition, % at 8.3 µM;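 active means inhibition above the mean of test compounds lying between the control limits plus 3 SD of those, cut at about 14% in these data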;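 further: 0% = median of compound wells and 100% = wells with Aha-Tn7 blocking peptide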
Tn6 DDE conf = DD(E)-Tn6 binding inhibition, FP confirmation. shares compounds with DDE Tn6 FP inh. FP displacement of TRITC-Tn6 peptide from DD(E); 0% = per-plate median of test wells. inhibition, % at 8.3 µM. actives 10% (n = 680);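 active means inhibition above the mean of compounds lying within the control limits plus 3 SD, cut at about 16% in these data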;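 further: 100% = high control wells holding a competing inhibitor peptide at 10 µM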
Starred values were filed as active, the others as inactive; . = not tested or not shown; + = active, no number. In the library only some 1.4% were active in any assay of this set; here they are far more common.

SMILES	DDE Tn7 FP inh	DDE Tn6 FP inh	CAL PDZ FP-1	Arr AP2 block	CAL PDZ FP-2	Arr AP2 CP1	GST GSH counter	others
COc1cccc(-c2nnc(SCC(=O)Nc3cccc4ccccc34)n2Cc2ccco2)c1	-3.5	-8.6	.	.	.	.	.
Cn1c(=O)[nH]c(=O)c2c1nc(Br)n2Cc1cccc(Br)c1	-0.5	0.0	-3.0	9.3	5.2	.	.
NC(=O)C1CCN(c2ncc(Br)cn2)CC1	-3.5	2.3	.	.	.	.	.
COc1ccc(S(=O)(=O)N(Cc2cc3cc(C)ccc3[nH]c2=O)CC2CCCO2)cc1 (stereo not given)	-0.7	5.5	-1.9	-0.4	-0.7	.	.
CCOC(=O)C1CCN(c2cc3c(cc2NC(=O)c2ccccc2F)n(C)c(=O)n3C)CC1	-6.5	-5.5	.	34.5	0.2	-9.9	5.5
COc1ccc(C(C)(C)C)cc1N1C(=O)[C@@H]2CSCCS(=O)(=O)N2C1=O	7.6	-2.8	.	.	.	.	.
O=C(/C=C/c1ccc2c(c1)OCO2)Nc1nc(-c2ccccc2)cs1	-0.9	-16.7	2.7	-0.3	-3.8	.	.
Cc1cccc(-n2c(C)cc(/C=C3/C(=N)N4C(c5ccccc5)=CSC4=NC3=O)c2C)c1	2.6	4.3	-1.8	54.9*	-3.3	-7.7	1.1
CCOC(=O)CNC(=O)N(C)[C@H]1C[C@H]2c3[nH]c4c(-c5cccc(C)c5)cccc4c3CCN2C(=O)[C@H]1[C@H](C)O	-0.2	-2.2	.	.	.	.	.
Cc1ccc(-n2c(SCC(=O)Nc3cc(C)on3)nc3c([nH]c4ccccc43)c2=O)cc1	-2.2	-8.8	-2.8	91.8*	0.2	9.6	22.9
Cc1cccn2c(NC(=O)c3cccs3)c(-c3ccccc3)nc12	-2.5	0.6	-4.5	-7.0	-3.0	.	.
O=C(Cc1ccccc1C(=O)O)Nc1cccc2ccccc12	-3.8	11.7	.	59.6*	-1.0	5.6	-4.0
Cc1cc2nc3ccc(N(C)C)cc3nc2cc1N	3.2	33.1*	-1.8	64.3*	3.6	44.3*	20.8	Tn6 DDE ctr=-8.9;Tn6 DDE conf=64.7*
O=C(COc1ccc(Oc2ccccc2)cc1)NCc1cn2ccccc2n1	15.8*	5.1	7.0	9.6	-0.2	.	.	Tn7 DDE conf=-7.2;DDE Tn7 FP ctr=-9.8
CCNc1ccc2noc3c2c1C(=O)c1ccccc1-3	16.8*	+	18.4	62.9*	43.7*	33.6	91.0*	Tn7 DDE conf=53.3*;DDE Tn7 FP ctr=93.2*;Tn6 DDE ctr=53.3*;Tn6 DDE conf=93.2*
CCOC(=O)C1=C(COC(=O)CCc2ccc(CC)cc2)NC(=O)NC1C (stereo not given)	-0.1	0.2	-1.5	-7.9	-0.6	-1.0	1.0
CCOC(=O)C1CCN(c2ccc(Cl)nn2)CC1	-1.1	7.6	-1.0	25.5	-1.8	.	.
Cn1nnnc1SCC(=O)Nc1ccc2c(c1)OCCO2	-8.6	6.8	.	-3.6	-0.6	.	.
CC(=O)c1nn(-c2ccccc2)cc1C(=O)c1ccc(Br)cc1	-2.1	-1.8	-9.2	103.6*	-1.0	-5.8	-9.4

Screens (PubChem BioAssay)
